In ChEMBL document CHEMBL1781963, “Discovery of novel hepatoselective HMG-CoA reductase inhibitors for treating hypercholesterolemia: a bench-to-bedside case study on tissue selective drug distribution” (Bioorg Med Chem Lett, 2011):

How the values were obtained:
[1] = target: T1, OATP1B3 (Homo sapiens, UniProt Q9NPD5); assay: Drug uptake by human hepatic OATP1B3 transporter expressed in HEK293 cells at 1 uM relative to wild-type HEK293 cells; format: ADME, cell-based; conditions: HEK293 cells expressing human OATP1B3, read-out: FC
T1 sequence (Q9NPD5 whole entry): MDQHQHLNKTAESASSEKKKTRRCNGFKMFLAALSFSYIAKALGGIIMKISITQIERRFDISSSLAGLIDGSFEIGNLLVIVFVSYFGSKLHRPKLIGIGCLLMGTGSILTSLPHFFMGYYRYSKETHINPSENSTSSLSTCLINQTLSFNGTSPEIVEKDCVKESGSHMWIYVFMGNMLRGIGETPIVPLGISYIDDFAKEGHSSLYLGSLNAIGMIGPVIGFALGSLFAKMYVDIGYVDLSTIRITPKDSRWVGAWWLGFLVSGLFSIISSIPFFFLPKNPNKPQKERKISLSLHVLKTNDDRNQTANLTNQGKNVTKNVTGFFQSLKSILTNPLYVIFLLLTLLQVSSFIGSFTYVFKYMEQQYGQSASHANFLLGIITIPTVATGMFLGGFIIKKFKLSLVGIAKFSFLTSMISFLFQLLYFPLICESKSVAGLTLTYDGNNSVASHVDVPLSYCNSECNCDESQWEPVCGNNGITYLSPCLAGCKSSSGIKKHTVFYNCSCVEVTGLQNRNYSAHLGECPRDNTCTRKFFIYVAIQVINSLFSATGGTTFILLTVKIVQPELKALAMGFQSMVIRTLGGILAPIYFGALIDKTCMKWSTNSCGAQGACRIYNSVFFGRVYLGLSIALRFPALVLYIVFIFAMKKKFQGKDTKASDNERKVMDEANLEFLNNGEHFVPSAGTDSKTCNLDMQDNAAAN
In short: (§1)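 Individual hepatic OATP transporters were over-expressed in CHO or HEK293 cells: rat rOatp1a1, rOatp1a4 and rOatp1b2, and human hOATP1B1, hOATP1B3 and hOATP2B1. Substrate uptake is expressed as fold difference relative to the wild-type parental line. Rosuvastatin/pravastatin served as positive control and midazolam as negative control in each assay.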

[2] = target: T2, OATP1A4 (Rattus norvegicus, UniProt O35913); assay: Drug uptake by rat hepatic OATP1A4 transporters expressed in CHO cells at 1 uM relative to wild type CHO cells; format: ADME, cell-based; conditions: CHO cells expressing rat OATP1A4, read-out: FC; in short: as §1
T2 sequence (O35913 whole entry): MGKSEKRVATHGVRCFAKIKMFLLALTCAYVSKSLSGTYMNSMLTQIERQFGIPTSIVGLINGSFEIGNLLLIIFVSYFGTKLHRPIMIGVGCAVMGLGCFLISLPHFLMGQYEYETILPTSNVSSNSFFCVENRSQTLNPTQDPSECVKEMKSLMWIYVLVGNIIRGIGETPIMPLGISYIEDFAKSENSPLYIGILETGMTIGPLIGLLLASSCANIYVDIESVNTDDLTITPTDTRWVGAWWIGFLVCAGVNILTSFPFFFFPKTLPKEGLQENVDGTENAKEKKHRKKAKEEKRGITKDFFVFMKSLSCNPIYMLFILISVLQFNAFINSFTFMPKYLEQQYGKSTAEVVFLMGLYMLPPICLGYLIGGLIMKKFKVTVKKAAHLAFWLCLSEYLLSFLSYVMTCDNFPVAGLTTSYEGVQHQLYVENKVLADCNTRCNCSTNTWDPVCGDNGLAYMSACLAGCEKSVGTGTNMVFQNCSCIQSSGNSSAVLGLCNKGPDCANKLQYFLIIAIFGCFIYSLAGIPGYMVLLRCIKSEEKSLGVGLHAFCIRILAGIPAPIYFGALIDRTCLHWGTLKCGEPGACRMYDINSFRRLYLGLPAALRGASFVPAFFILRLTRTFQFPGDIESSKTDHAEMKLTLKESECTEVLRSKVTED

[3] = system: Hepatocyte; assay: Drug uptake in sandwich-cultured human hepatocytes assessed per mg of protein at 1 uM in presence of rifamycin SV; format: ADME, cell-based
In short: (§2)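 Rat or human hepatocytes were cultured in sandwich configuration with a Matrigel overlay and compound uptake was measured. Active uptake was assessed by inhibition with the pan-OATP inhibitor rifamycin SV. Rosuvastatin/pravastatin served as positive control and midazolam as negative control.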

[4] = Fraction unbound in rat plasma at 0.5 ug/ml; format: ADME, cell-free
In short: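 Unbound fraction in rat, dog or human plasma, measured at a drug concentration of 0.5 μg/mL.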

[5] = system: Hepatocyte; assay: Drug uptake in sandwich-cultured rat hepatocytes assessed per mg of protein at 1 uM in presence of rifamycin SV; format: ADME, cell-based; in short: as §2
[6] = Ratio of fAUC (0 to 24 hrs) in liver to plasma in Sprague-Dawley rat at 10 mg/kg, po; format: ADME, organism-based; set-up: dose 10 mg/kg, route oral; conditions: liver and plasma
In short: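 Sprague-Dawley rats given a single oral dose (10 or 25 mg/kg). Free drug measured in liver and plasma at 0, 0.5, 1, 2, 3, 4, 7 and 24 h, n = 3/time point.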

[7] = Fraction unbound in rat liver at 1 uM; format: ADME, tissue-based
In short: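 Unbound fraction in rat liver tissue, measured at 1 μM drug.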

[8] = system: Rattus norvegicus; assay: fCmax in rat at 10 mg/kg, po; format: ADME, organism-based; set-up: dose 10 mg/kg, route oral; conditions: in vivo
In short: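 Single po dose: rat 10 mg/kg (n = 2), dog 5 mg/kg (n = 1 or 3 animals). Values are geometric means. Cmax is given as free drug concentration using plasma protein binding values, which were determined at 0.5 μg/mL.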

[9] = Oral bioavailability in rat at 10 mg/kg; format: ADME, organism-based; conditions: in vivo
In short: (§3)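 Rat and dog given 1 mg/kg iv, or po at 10 mg/kg (rat) or 5 mg/kg (dog). Plasma sampled to 24 h. AUC(0-24) as free drug using plasma protein binding values. Geometric mean of n = 2 animals/group; dog po n = 3 or n = 1.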

[10] = Volume of distribution at steady state in dog at 1 mg/kg, iv; format: ADME, organism-based, Canis lupus familiaris; set-up: dose 1 mg/kg, route intravenous; conditions: in vivo, read-out: Vdss; in short: as §3
[11] = system: Homo sapiens; assay: Inhibition of HMG-CoA reductase in human assessed as decrease in AUC (0 to 24 hrs) of mevalonate level in plasma at 40 mg administered as single dose relative to control; format: functional
[12] = system: Canis familiaris; assay: fAUC (0 to 24 hrs) in dog at 1 mg/kg, iv; format: ADME, organism-based, Canis lupus familiaris; set-up: dose 1 mg/kg, route intravenous; conditions: in vivo; in short: as §3
[13] = Cmax in human plasma at 40 mg administered as single dose; format: ADME, organism-based; set-up: dose 40 mg
In short: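 Phase 1 single ascending oral dose in healthy volunteers, about 5–6 subjects per dose. Total plasma drug Cmax and AUC(0-∞) were measured. Free-drug exposures were derived using plasma protein binding.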

[14] = Volume of distribution at steady state in rat at 1 mg/kg, iv; format: ADME, organism-based; set-up: dose 1 mg/kg, route intravenous; conditions: in vivo, read-out: Vdss; in short: as §3
[15] = Drug excretion in human urine after 24 hrs; format: ADME, tissue-based; conditions: read-out: Activity
In short: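 Single ascending oral dose in healthy volunteers; the percentage of drug excreted in urine was measured at 24 h post dose.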

[16] = Oral bioavailability in dog at 5 mg/kg; format: ADME, organism-based, Canis lupus familiaris; conditions: in vivo; in short: as §3
[17] = system: Plasma; assay: fCmax in human plasma at 40 mg administered as single dose; format: ADME, cell-free
In short: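 Phase 1 single ascending oral dose in healthy volunteers, with N per dose group. Total plasma Cmax and AUC(0-∞) were measured. Free-drug exposures were derived from these using plasma protein binding (human plasma fu measured at 0.5 μg/mL).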

[18] = system: Canis familiaris; assay: fAUC (0 to 24 hrs) in dog at 5 mg/kg, po; format: ADME, organism-based, Canis lupus familiaris; set-up: dose 5 mg/kg, route oral; conditions: in vivo; in short: as §3

SMILES | uptake ratio at 1 µM [1] | uptake ratio at 1 µM [2] | Drug uptake [3] | fraction unbound at 0.5 ug/ml [4] | Drug uptake [5] | Kp uu [6] | fraction unbound at 1 µM [7] | fCmax [8] | bioavailability [9] | Vd [10] | inhibition (INH) [11] | fAUC [12] | Cmax [13] | Vd [14] | dose excreted at 24 h [15] | bioavailability [16] | fCmax [17] | fAUC [18]
CC[C@H](C)C(=O)O[C@H]1C[C@H](O)C=C2C=C[C@H](C)[C@H](CC[C@@H](O)C[C@@H](O)CC(=O)O)[C@H]21 [PRAVASTATIN] | 13 | 1.5 |  |  |  |  |  |  |  |  |  |  |  |  |  |  |  | 
Cc1ncc2n1-c1ccc(Cl)cc1C(c1ccccc1F)=NC2 [MIDAZOLAM] | 0.9 | 0.93 |  |  |  |  |  |  |  |  |  |  |  |  |  |  |  | 
CC(C)c1nc(N(C)S(C)(=O)=O)nc(-c2ccc(F)cc2)c1/C=C/[C@@H](O)C[C@@H](O)CC(=O)O [ROSUVASTATIN] | 3.7 | 8.6 | 85% | 0.06 | 97% | 30 | 0.17 |  |  |  |  |  |  |  |  |  |  | 
Cc1ccc(CNC(=O)c2nn(-c3ccc(F)cc3)c(CC[C@@H](O)C[C@@H](O)CC(=O)O)c2C(C)C)cc1 | 11.1 | 2.7 | 78% | 0.016 | 98% |  | 0.052 | 1.3 ng/mL | 6% | 0.1 L/kg | -41% | 28 ng·h/mL | 1770 ng/mL | 0.14 L/kg | 12% | 44% | 90.3 ng/mL | 64 ng·h/mL
O=C([O-])C[C@H](O)C[C@H](O)CCn1c(-c2ccc(F)cc2)nc(C(=O)NCc2cccc(F)c2)c1C1CC1.[Na+] | 34.5 | 4.4 | 97% | 0.15 | 100% | 41 | 0.23 | 2 ng/mL | 0.3% | 0.1 L/kg | -39% | 293 ng·h/mL | 2.25 ng/mL | 0.17 L/kg | < 1% | 2.2% | 0.653 ng/mL | 51 ng·h/mL
